Source: ChEMBL document CHEMBL4334465, “SAR Studies on Aromatic Acylhydrazone-Based Inhibitors of Fungal Sphingolipid Synthesis as Next-Generation Antifungal Agents” (J Med Chem, 2019)
Converted amounts (≈) assume the structure as drawn.

Assays:
Pichia kudriavzevii [1] = test: Antifungal activity against fluconazole-resistant Candida krusei assessed as FICI in presence of voriconazole; format: functional
How it was run: (§1)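 Checkerboard in 96-well plate. Test compound diluted 16 to 0.015 μg/mL (11 dilutions) against the partner drug in seven dilutions: fluconazole 12 to 0.19 μg/mL, caspofungin, itraconazole or voriconazole 8 to 0.007 μg/mL. Fractional inhibitory concentration index (FICI) calculated from the combinations.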

Cryptococcus neoformans [2] = test: Fungicidal activity against Cryptococcus neoformans H99 measured after 72 hrs by time-kill assay; format: functional, var grubii H99
How it was run: (§2)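 Overnight C. neoformans washed in PBS and resuspended in HEPES-buffered YNB, pH 7.4. 2 × 10⁴ cells exposed to a range of drug concentrations in 10 mL with 0.5% DMSO final, at 37°C, 5% CO₂, shaking at 200 rpm. Aliquots sampled over 96 h, diluted and plated on YPD; CFU counted after 48 h at 30°C.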

Candida albicans [3] = test: Antifungal activity against Candida albicans measured after 24 to 72 hrs; format: functional
How it was run: (§3)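 Modified CLSI broth microdilution with inoculum per M27A3. Compounds were serially diluted 32 to 0.03 μg/mL. Media: C. neoformans in HEPES-buffered YNB without amino acids (pH 7.0, 2% glucose); Candida strains in YNB without ammonium sulfate or amino acids plus 1% asparagine (pH 7.0, 2% glucose); A. fumigatus in RPMI (pH 7.0, 2% glucose).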

Aspergillus fumigatus [4] = test: Antifungal activity against Aspergillus fumigatus assessed as FICI in presence of voriconazole; format: functional
How it was run: (§4)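 Checkerboard combination scored by fractional inhibitory concentration index. Acylhydrazone serially diluted 16 to 0.015 μg/mL (11 dilutions). Partner drug in seven dilutions: fluconazole 12 to 0.19 μg/mL, amphotericin B 5 to 0.078 μg/mL, caspofungin, itraconazole or voriconazole 8 to 0.007 μg/mL.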

Pichia kudriavzevii [5] = test: Antifungal activity against Candida krusei 6258 assessed as FICI in presence of fluconazole; format: functional; how it was run: as §4
Candida albicans [6] = test: Antifungal activity against Candida albicans assessed as FICI in presence of itraconazole; format: functional; how it was run: as §4
Cryptococcus neoformans [7] = test: Antifungal activity against Cryptococcus neoformans H99 assessed as FICI in presence of fluconazole; format: functional, var grubii H99; how it was run: as §4
[Candida] auris [8] = Antifungal activity against Candida auris assessed as FICI in presence of fluconazole; format: functional, Candidozyma auris; how it was run: as §4
Candida albicans [9] = test: Antifungal activity against Candida albicans assessed as FICI in presence of fluconazole; format: functional; how it was run: as §4
Pichia kudriavzevii [10] = test: Antifungal activity against Candida krusei measured after 24 to 72 hrs; format: functional
How it was run: (§5)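 MIC by modified CLSI broth microdilution. Candida strains grown in YNB without ammonium sulfate or amino acids with 1% asparagine, pH 7.0, 2% glucose. Inoculum per CLSI M27A3. Compound serially diluted 32 to 0.03 μg/mL. Incubation 37°C, 5% CO₂, 24–72 h, then OD450. MIC80 taken as the lowest concentration giving 80% growth inhibition versus untreated control.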

Aspergillus fumigatus [11] = test: Antifungal activity against Aspergillus fumigatus assessed as FICI in presence of fluconazole; format: functional; how it was run: as §4
Candida albicans [12] = test: Antifungal activity against Candida albicans assessed as FICI in presence of caspofungin; format: functional; how it was run: as §4
Candida parapsilosis [13] = test: Antifungal activity against Candida parapsilosis assessed as FICI in presence of itraconazole; format: functional; how it was run: as §4
Pichia kudriavzevii [14] = test: Antifungal activity against Candida krusei 6258 assessed as FICI in presence of caspofungin; format: functional; how it was run: as §4
HepG2 = test: Cytotoxicity against human HepG2 cells after 24 to 48 hrs by MTT assay; format: functional; details: read-out: LD50 (the source's name)
How it was run: (§6)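 A549 and HepG2 kept in DMEM with 10% FBS and 1% pen-strep. At passage 7, seeded at 10⁵ cells/well and allowed to adhere 14 h. Compound added at 0.03–128 μg/mL, untreated wells as controls. Incubation 37°C, 5% CO₂ for 24 or 48 h. MTT (5 mg/mL in PBS) added for 4 h, formazan dissolved in DMSO, OD570.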

Cryptococcus neoformans [15] = test: Antifungal activity against Cryptococcus neoformans H99 assessed as FICI in presence of amphotericin B; format: functional, var grubii H99; how it was run: as §4
Pichia kudriavzevii [16] = test: Antifungal activity against Candida krusei 6258 assessed as FICI in presence of itraconazole; format: functional; how it was run: as §4
Cryptococcus neoformans [17] = test: Antifungal activity against Cryptococcus neoformans H99 assessed as FICI in presence of voriconazole; format: functional, var grubii H99; how it was run: as §4
Cryptococcus neoformans [18] = test: Antifungal activity against Cryptococcus neoformans H99 measured after 24 to 72 hrs; format: functional; details: var grubii H99; how it was run: as §3
Candida parapsilosis [19] = test: Antifungal activity against Candida parapsilosis measured after 24 to 72 hrs; format: functional; details: Lodderomyces parapsilosis; how it was run: as §3
A549 = test: Cytotoxicity against human A549 cells after 24 to 48 hrs by MTT assay; format: functional; details: read-out: LD50 (the source's name); how it was run: as §6
[Candida] auris [20] = Antifungal activity against Candida auris measured after 24 to 72 hrs; format: functional; details: Candidozyma auris; how it was run: as §3
Pichia kudriavzevii [21] = test: Antifungal activity against Candida krusei 6258 assessed as FICI in presence of voriconazole; format: functional; how it was run: as §4
Aspergillus fumigatus [22] = test: Antifungal activity against Aspergillus fumigatus measured after 24 to 72 hrs; format: functional; how it was run: as §3
[Candida] auris [23] = Antifungal activity against Candida auris assessed as FICI in presence of itraconazole; format: functional, Candidozyma auris; how it was run: as §4
Candida parapsilosis [24] = test: Antifungal activity against Candida parapsilosis assessed as FICI in presence of voriconazole; format: functional; how it was run: as §4
Aspergillus fumigatus [25] = test: Antifungal activity against Aspergillus fumigatus assessed as FICI in presence of itraconazole; format: functional; how it was run: as §4
Cryptococcus neoformans [26] = test: Antifungal activity against Cryptococcus neoformans H99 assessed as FICI in presence of itraconazole; format: functional, var grubii H99; how it was run: as §4
[27] = Selectivity index, ratio of LD50 for human HepG2 cells to MIC80 for Cryptococcus neoformans H99; format: toxicity; details: read-out: Selectivity Index
How it was run: (§7)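 SI = LD₅₀/MIC₈₀. Cytotoxicity: A549 or HepG2 cells (DMEM, 10% FBS, passage 7, 10⁵ cells/well) adhered 14 h, then exposed to 0.03–128 μg/mL for 24 or 48 h at 37°C, 5% CO₂; MTT 4 h, formazan dissolved in DMSO, read at 570 nm. MIC₈₀ against C. neoformans from broth microdilution in HEPES-buffered YNB, pH 7.0.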

Candida parapsilosis [28] = test: Antifungal activity against Candida parapsilosis assessed as FICI in presence of fluconazole; format: functional; how it was run: as §4
[29] = Selectivity index, ratio of LD50 for human A549 cells to MIC80 for Cryptococcus neoformans H99; format: toxicity; details: read-out: Selectivity Index; how it was run: as §7
Pichia kudriavzevii [30] = test: Antifungal activity against fluconazole-resistant Candida krusei assessed as FICI in presence of caspofungin; format: functional; how it was run: as §1
[Candida] auris [31] = Antifungal activity against Candida auris assessed as FICI in presence of caspofungin; format: functional, Candidozyma auris; how it was run: as §4
[Candida] auris [32] = Antifungal activity against Candida auris assessed as FICI in presence of voriconazole; format: functional, Candidozyma auris; how it was run: as §4
Candida albicans [33] = test: Antifungal activity against Candida albicans assessed as FICI in presence of voriconazole; format: functional; how it was run: as §4
Pichia kudriavzevii [34] = test: Antifungal activity against multi-drug resistant Candida krusei measured after 24 to 72 hrs; format: functional; how it was run: as §5
Pichia kudriavzevii [35] = test: Antifungal activity against fluconazole-resistant Candida krusei assessed as FICI in presence of itraconazole; format: functional; how it was run: as §1
Pichia kudriavzevii [36] = test: Antifungal activity against fluconazole-resistant Candida krusei assessed as FICI in presence of fluconazole; format: functional; how it was run: as §1
Candida parapsilosis [37] = test: Antifungal activity against Candida parapsilosis assessed as FICI in presence of caspofungin; format: functional; how it was run: as §4
Cryptococcus neoformans [38] = test: Fungicidal activity against Cryptococcus neoformans H99 measured up to 96 hrs by time-kill assay; format: functional, organism-based; details: var grubii H99; how it was run: as §2

O=C(N/N=C/c1cc(Br)ccc1O)c1ccc(Br)cc1Br
fractional inhibitory concentration index (FICI) (Pichia kudriavzevii [1]): 1.063 | MFC100 (Cryptococcus neoformans [2]): 0.06 µg/mL (≈ 0.126 µM) | MIC80 (Candida albicans [3]): > 16 µg/mL | fractional inhibitory concentration index (FICI) (Aspergillus fumigatus [4]): 0.515 | fractional inhibitory concentration index (FICI) (Pichia kudriavzevii [5]): 1.002 | fractional inhibitory concentration index (FICI) (Candida albicans [6]): 0.128 | fractional inhibitory concentration index (FICI) (Cryptococcus neoformans [7]): 0.065 | fractional inhibitory concentration index (FICI) ([Candida] auris [8]): 2 | fractional inhibitory concentration index (FICI) (Candida albicans [9]): 2 | MIC80 (Pichia kudriavzevii [10]): 8 µg/mL (≈ 16.8 µM) | fractional inhibitory concentration index (FICI) (Aspergillus fumigatus [11]): 2 | fractional inhibitory concentration index (FICI) (Candida albicans [12]): 0.502 | fractional inhibitory concentration index (FICI) (Candida parapsilosis [13]): 2.098 | fractional inhibitory concentration index (FICI) (Pichia kudriavzevii [14]): 1.002 | CC50 (HepG2): 64 µg/mL (≈ 134 µM) | fractional inhibitory concentration index (FICI) (Cryptococcus neoformans [15]): 0.086 | fractional inhibitory concentration index (FICI) (Pichia kudriavzevii [16]): 2.015 | fractional inhibitory concentration index (FICI) (Cryptococcus neoformans [17]): 0.072 | MIC80 (Cryptococcus neoformans [18]): 0.06 µg/mL (≈ 0.126 µM) | MIC80 (Candida parapsilosis [19]): 8 µg/mL (≈ 16.8 µM) | CC50 (A549): 64 µg/mL (≈ 134 µM) | MIC80 ([Candida] auris [20]): > 16 µg/mL | fractional inhibitory concentration index (FICI) (Pichia kudriavzevii [21]): 1.06 | MIC80 (Aspergillus fumigatus [22]): > 16 µg/mL | fractional inhibitory concentration index (FICI) ([Candida] auris [23]): 1.016 | fractional inhibitory concentration index (FICI) (Candida parapsilosis [24]): 0.135 | fractional inhibitory concentration index (FICI) (Aspergillus fumigatus [25]): 0.484 | fractional inhibitory concentration index (FICI) (Cryptococcus neoformans [26]): 0.072 | selectivity ratio [27]: 1070 | fractional inhibitory concentration index (FICI) (Candida parapsilosis [28]): 1.015 | selectivity ratio [29]: 1070 | fractional inhibitory concentration index (FICI) (Pichia kudriavzevii [30]): 2 | fractional inhibitory concentration index (FICI) ([Candida] auris [31]): 2 | fractional inhibitory concentration index (FICI) ([Candida] auris [32]): 1.125 | fractional inhibitory concentration index (FICI) (Candida albicans [33]): 0.256 | MIC80 (Pichia kudriavzevii [34]): > 16 µg/mL | fractional inhibitory concentration index (FICI) (Pichia kudriavzevii [35]): 0.375 | fractional inhibitory concentration index (FICI) (Pichia kudriavzevii [36]): 2 | fractional inhibitory concentration index (FICI) (Candida parapsilosis [37]): 1.5 | Activity (Cryptococcus neoformans [38]): Dose-dependent effect
